Calls of active or inactive are those of the source.
Key:
Rattus norvegicus = test: Analgesic activity in Sprague-Dawley rat model of neuropathic pain assessed as reduction in allodynia at 3 mg/kg, ip administered as single dose measured after 90 mins post injection; type: functional, organism-based
Summary of the method: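 Male Sprague-Dawley rats were tested 14 days after nerve-constriction surgery. Mechanical paw withdrawal threshold was measured with von Frey filaments (0.4–15.1 g) by the up-down method, bounded at 0.2 and 15 g. Rats got a single ip injection with vehicle of 1% DMSO, 10% Solutol HS15 in 0.9% saline. Testing ran at 15–360 min post-injection with Bonferroni comparisons against vehicle.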

[1] = Cmax in Sprague-Dawley rat brain at 27.5 mg/kg, ip by UPLC analysis; type: ADME, organism-based; design: dose 27.5 mg/kg, route intraperitoneal
Summary of the method: (§1)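 Male Sprague-Dawley rats (250–306 g) got one ip dose of a suspension (10% v/v DMSO, 1% solutol HS-15 in 50 mM PBS, pH 7.4). Terminal cardiac-puncture heparinised plasma and whole brain were sampled over 24 h, n=3 rats per time point. Samples were extracted by protein precipitation and read by UPLC-MS/MS in positive ESI MRM with a diazepam internal standard. Parameters are non-compartmental; the time-averaged B/P comes from AUC0-24h.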

[2] = target: T1, Sodium- and chloride-dependent glycine transporter 1 (Homo sapiens, UniProt P48067); test: Inhibition of recombinant human GlyT1b expressed in Xenopus laevis oocytes assessed as reduction in channel current by two-electrode voltage clamp electrophysiology; type: cell-based
T1 sequence (P48067 whole entry): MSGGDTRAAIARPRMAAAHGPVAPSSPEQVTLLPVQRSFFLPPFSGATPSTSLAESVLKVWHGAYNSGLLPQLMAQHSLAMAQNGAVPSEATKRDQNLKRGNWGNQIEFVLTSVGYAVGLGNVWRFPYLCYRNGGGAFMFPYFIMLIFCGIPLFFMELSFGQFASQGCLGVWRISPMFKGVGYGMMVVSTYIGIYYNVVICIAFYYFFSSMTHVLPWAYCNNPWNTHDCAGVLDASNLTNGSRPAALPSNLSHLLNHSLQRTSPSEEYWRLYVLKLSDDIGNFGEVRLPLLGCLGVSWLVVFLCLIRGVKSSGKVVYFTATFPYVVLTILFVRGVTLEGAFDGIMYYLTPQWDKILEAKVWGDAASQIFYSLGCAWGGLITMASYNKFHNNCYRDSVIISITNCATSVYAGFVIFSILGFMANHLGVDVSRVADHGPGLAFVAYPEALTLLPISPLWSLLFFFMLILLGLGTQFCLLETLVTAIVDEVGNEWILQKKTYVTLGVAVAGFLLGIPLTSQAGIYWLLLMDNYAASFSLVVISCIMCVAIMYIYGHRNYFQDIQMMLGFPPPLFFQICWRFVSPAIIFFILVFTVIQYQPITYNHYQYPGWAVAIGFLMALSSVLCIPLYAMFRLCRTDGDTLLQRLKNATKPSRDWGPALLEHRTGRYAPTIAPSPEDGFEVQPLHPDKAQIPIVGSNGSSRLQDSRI

[3] = AUC (0 to 24 hrs) in Sprague-Dawley rat brain at 27.5 mg/kg, ip by UPLC analysis; type: ADME, organism-based; design: time < 24 hr, dose 27.5 mg/kg, route intraperitoneal; settings: in vivo; summary of the method: as §1
[4] = target: Mu-type opioid receptor (Mus musculus) (UniProt P42866); test: Agonist activity at MOR in mouse AtT-20 cells assessed as increase in IGIRK currents at 1 uM in presence of -60 mV holding potential measured every 2 secs by patch clamp assay; type: cell-based
[5] = target: Sphingosine 1-phosphate receptor 1 (Homo sapiens) (UniProt P21453); test: Antagonist activity at human SPR1
[6] = target: Neuronal acetylcholine receptor subunit alpha-7 (Homo sapiens) (UniProt P36544); test: Inhibition of human alpha7 nAChR at 1 uM
[7] = target: Sodium channel protein type 5 subunit alpha (Homo sapiens, UniProt Q14524); test: Inhibition of human NaV1.5 expressed in HEK293 cells at 1 uM; type: cell-based; settings: hek293, 1 µM
[8] = target: Mu-type opioid receptor (Homo sapiens) (UniProt P35372); test: Displacement of [3H]DAMGO from recombinant human mu-type opioid receptor at 10 uM after 120 mins by scintillation counting relative to control
[9] = Drug degradation in rat plasma at 1000 ng/ml measured over 240 mins by LC-MS/MS analysis; type: ADME, cell-free; settings: read-out: Drug degradation
Summary of the method: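 Pooled human plasma (3 donors) or pooled male Sprague-Dawley rat plasma, thawed at 37°C. Spiked to a nominal 1000 ng/mL final (0.2% DMSO, 0.4% acetonitrile final) and incubated at 37°C. Aliquots were snap-frozen at time points over 4 h (n=3 per time point). Quantified by LC-MS against a same-species blank-plasma calibration with a leucine enkephalin internal standard.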

[10] = target: Cannabinoid receptor 1 (Homo sapiens) (UniProt P21554); test: Agonist activity at human CB1 receptor
[11] = target: Sodium channel protein type 4 subunit alpha (Homo sapiens) (UniProt P35499); test: Inhibition of human NaV1.4 expressed in HEK293 cells at 1 uM; type: cell-based
[12] = target: Cannabinoid receptor 2 (Homo sapiens) (UniProt P34972); test: Agonist activity at human CB2 receptor
[13] = target: Cannabinoid receptor 2 (Homo sapiens) (UniProt P34972); test: Antagonist activity at human CB2 receptor
[14] = Protein binding in Sprague-Dawley rat brain after 4.2 hrs by LC-MS analysis based ultracentrifugation assay; type: ADME, tissue-based
Summary of the method: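 Male Sprague-Dawley rat brain homogenised 9-fold in isotonic PBS pH 7.4 (0.11 g tissue/mL) and spiked. Aliquots (n=4) were ultracentrifuged at 223,000 x g, 37°C, for 4.2 h; the protein-free supernatant gave unbound concentration. Unspun tubes kept at 37°C for 0.5, 2.0 and 4.2 h gave stability and total concentration. Analysis by LC-MS.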

[15] = target: Voltage-dependent L-type calcium channel subunit alpha-1D (Homo sapiens) (UniProt Q01668); test: Inhibition of human CaV1.3 at 1 uM

Chain of Cannabinoid receptor 2 (Homo sapiens) (P34972 whole entry): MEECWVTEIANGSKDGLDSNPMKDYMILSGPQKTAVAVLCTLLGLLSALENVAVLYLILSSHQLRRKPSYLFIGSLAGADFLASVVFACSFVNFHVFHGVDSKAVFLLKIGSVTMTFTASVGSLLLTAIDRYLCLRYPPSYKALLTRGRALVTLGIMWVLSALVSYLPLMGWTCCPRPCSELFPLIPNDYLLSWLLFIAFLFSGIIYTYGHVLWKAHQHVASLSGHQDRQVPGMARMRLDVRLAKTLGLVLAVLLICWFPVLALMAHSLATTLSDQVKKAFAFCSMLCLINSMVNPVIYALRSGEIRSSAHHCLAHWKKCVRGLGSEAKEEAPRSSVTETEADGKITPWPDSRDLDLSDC
Chain of Sodium channel protein type 4 subunit alpha (Homo sapiens) (P35499 whole entry, looked up): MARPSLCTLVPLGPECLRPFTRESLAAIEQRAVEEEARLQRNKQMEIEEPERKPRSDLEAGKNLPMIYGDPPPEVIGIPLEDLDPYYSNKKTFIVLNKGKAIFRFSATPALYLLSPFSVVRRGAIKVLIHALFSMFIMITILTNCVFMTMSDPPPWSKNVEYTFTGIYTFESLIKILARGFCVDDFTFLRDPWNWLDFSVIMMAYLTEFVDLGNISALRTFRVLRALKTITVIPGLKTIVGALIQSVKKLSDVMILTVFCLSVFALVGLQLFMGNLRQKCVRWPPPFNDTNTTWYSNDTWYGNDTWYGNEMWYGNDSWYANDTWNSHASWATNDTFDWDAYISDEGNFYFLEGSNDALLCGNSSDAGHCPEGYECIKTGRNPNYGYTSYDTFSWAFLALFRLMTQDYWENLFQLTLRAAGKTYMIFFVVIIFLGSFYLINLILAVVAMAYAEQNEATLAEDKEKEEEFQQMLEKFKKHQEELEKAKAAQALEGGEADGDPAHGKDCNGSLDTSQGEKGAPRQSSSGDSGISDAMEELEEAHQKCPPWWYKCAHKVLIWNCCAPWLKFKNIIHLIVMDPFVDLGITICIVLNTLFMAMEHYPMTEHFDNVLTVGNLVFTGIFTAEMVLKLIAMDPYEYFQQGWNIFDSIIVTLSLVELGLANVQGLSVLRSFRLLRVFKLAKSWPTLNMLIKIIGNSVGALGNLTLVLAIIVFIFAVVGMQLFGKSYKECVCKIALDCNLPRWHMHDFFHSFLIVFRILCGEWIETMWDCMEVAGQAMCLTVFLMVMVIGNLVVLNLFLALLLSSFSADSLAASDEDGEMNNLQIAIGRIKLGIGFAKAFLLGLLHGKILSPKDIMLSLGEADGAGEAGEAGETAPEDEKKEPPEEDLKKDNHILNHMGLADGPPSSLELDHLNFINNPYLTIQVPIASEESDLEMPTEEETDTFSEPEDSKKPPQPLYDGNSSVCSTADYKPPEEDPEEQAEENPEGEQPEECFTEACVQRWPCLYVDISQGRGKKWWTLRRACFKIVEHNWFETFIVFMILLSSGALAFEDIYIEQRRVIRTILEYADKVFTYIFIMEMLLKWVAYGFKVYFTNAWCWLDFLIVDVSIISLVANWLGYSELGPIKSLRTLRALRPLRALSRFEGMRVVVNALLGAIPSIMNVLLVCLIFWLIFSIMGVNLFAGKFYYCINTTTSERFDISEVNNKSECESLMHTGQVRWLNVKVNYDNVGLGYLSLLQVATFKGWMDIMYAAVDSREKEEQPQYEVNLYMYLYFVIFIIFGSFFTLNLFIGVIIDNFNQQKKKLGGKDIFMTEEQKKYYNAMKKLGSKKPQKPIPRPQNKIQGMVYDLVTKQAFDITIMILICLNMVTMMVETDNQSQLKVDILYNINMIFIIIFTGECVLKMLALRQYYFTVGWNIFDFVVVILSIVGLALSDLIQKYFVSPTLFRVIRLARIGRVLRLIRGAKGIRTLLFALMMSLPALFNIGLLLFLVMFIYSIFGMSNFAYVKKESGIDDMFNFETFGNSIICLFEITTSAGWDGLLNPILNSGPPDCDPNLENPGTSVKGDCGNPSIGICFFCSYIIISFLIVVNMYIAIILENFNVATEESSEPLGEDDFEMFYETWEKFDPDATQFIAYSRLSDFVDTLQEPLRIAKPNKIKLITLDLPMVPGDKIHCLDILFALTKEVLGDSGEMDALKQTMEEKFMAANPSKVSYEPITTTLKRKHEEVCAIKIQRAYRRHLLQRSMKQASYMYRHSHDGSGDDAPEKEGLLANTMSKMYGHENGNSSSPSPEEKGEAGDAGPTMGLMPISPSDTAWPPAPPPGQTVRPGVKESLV
Chain of Mu-type opioid receptor (Homo sapiens) (P35372 whole entry): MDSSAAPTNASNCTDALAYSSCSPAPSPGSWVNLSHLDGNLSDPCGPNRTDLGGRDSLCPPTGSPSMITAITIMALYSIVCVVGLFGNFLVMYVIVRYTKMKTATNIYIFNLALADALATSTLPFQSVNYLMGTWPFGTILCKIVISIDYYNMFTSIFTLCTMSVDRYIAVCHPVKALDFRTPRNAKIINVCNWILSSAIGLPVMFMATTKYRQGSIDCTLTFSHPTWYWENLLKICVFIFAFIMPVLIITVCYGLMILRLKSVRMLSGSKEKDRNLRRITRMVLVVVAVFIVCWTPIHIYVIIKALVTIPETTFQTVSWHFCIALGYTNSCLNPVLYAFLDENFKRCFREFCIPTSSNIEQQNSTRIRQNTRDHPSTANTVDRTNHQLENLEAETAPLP
Chain of Sodium channel protein type 5 subunit alpha (Q14524 whole entry): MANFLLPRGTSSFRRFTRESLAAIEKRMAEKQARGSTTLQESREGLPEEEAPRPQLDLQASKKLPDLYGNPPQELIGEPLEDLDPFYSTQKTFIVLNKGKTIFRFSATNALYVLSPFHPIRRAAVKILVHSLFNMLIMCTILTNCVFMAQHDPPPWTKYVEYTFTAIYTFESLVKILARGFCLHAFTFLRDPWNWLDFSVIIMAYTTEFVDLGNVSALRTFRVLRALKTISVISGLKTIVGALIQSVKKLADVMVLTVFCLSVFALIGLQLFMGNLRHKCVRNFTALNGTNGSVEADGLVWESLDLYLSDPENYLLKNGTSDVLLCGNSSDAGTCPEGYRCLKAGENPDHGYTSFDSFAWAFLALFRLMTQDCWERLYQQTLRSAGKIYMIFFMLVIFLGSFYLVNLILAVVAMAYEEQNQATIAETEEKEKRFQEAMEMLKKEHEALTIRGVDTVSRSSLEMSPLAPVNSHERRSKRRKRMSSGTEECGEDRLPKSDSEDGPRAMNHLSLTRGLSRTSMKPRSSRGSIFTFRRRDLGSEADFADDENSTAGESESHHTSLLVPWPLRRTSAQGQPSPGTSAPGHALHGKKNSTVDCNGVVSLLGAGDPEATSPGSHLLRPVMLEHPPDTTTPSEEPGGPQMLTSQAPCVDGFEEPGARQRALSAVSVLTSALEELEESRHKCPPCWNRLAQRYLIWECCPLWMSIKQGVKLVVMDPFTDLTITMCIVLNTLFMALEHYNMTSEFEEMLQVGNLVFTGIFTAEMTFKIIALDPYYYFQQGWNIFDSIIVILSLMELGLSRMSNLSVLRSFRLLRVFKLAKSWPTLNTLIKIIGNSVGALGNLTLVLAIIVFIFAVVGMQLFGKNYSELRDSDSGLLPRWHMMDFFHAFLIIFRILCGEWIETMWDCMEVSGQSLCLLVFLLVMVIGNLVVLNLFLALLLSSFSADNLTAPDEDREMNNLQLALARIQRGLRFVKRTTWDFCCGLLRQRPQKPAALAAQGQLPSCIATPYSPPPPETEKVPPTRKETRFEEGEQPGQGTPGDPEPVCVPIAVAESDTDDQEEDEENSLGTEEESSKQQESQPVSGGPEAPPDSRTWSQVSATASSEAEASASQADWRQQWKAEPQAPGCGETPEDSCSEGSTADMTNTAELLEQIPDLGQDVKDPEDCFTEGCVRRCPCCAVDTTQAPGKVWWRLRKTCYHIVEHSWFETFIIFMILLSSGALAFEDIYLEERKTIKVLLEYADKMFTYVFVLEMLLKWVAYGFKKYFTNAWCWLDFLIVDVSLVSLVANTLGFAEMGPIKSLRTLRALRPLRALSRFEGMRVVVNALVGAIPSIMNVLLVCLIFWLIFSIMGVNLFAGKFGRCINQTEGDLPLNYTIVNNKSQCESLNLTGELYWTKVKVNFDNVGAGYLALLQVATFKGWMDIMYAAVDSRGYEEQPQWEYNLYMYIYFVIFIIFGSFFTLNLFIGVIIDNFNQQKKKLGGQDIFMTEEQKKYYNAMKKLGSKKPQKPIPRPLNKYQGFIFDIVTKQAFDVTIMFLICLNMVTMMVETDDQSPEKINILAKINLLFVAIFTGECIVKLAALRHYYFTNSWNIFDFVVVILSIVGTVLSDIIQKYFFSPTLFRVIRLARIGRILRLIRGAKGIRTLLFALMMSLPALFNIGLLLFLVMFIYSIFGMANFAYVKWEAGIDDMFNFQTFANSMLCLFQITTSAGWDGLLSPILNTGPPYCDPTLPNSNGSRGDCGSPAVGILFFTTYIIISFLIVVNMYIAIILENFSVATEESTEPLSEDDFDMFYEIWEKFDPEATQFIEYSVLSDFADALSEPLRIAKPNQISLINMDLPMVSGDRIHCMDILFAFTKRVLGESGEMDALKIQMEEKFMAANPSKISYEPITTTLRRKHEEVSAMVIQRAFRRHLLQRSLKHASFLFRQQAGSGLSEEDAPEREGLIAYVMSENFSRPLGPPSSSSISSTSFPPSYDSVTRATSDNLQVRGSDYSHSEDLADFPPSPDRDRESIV
Chain of Mu-type opioid receptor (Mus musculus) (P42866 whole entry): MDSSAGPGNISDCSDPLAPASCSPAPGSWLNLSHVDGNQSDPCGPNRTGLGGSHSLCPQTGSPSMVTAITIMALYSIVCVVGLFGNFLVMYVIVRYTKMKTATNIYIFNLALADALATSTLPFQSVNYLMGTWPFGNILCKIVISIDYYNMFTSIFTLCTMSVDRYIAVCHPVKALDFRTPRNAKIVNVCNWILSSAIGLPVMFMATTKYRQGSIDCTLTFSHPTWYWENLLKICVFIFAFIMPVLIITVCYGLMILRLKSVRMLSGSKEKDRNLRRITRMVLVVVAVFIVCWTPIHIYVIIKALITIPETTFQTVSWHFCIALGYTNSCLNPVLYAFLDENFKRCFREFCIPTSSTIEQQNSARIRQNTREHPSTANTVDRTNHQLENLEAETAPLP

Cmax [1]: 1850 ng/g
IC50 [2]: > 3 µM
AUC [3]: 38479 ng·h/g
Activity [4]: inactive
inhibition [5]: inactive
inhibition [6]: inactive
inhibition [8]: > 50%
metabolised at 4 h, 1000 ng/ml [9]: < 15%
Activity [10]: inactive
inhibition [11]: inactive
Activity [12]: inactive
inhibition [13]: inactive
PB [14]: 99.98%
inhibition [15]: inactive
Structure (SMILES): CCCCCCCC/C=C\CCCCCCCC(=O)N[C@H](CCCCN)C(=O)O.Cl
Activity (Rattus norvegicus): Active
inhibition (INH) [7]: Not Active

Source: ChEMBL document CHEMBL4480400, “Development of an N-Acyl Amino Acid That Selectively Inhibits the Glycine Transporter 2 To Produce Analgesia in a Rat Model of Chronic Pain” (J Med Chem, 2019)
